Laboratory results reported in ChEMBL document CHEMBL3526018, “Metabolites of PPI-2458, a selective, irreversible inhibitor of methionine aminopeptidase-2: structure determination and in vivo activity” (Drug Metab Dispos, 2013).
Calls of active or inactive are those of the source. The rule behind the calls is not given here.

Assays:
CYP3A4 (Homo sapiens) [1] = assay: Ratio of Vmax to Km for human recombinant CYP3A4 assessed as ((3R,4S,5S,6R)-4-((2R,3R)-3-((E)-4-hydroxy-3-methylbut-2-en-1-yl)-2-methyloxiran-2-yl)-5-methoxy-1-oxaspiro[2.5]octan-6-yl((R)-1-amino-3-methyl-1-oxobutan-2-yl)carbamate) formation; details: recombinant enzyme
CYP3A4 (Homo sapiens) [2] = assay: Ratio of Vmax to Km for human recombinant CYP3A4 assessed as ((3R,4S,5S,6R)-4-((2R,3R)-3-(((S)-3,3-dimethyloxiran-2-yl)methyl)-2-methyloxiran-2-yl)-5-methoxy-1-oxaspiro[2.5]octan-6-yl ((R)-1-amino-3-methyl-1-oxobutan-2-yl)carbamate) formation; details: recombinant enzyme
[3] = Metabolic stability in monkey liver microsomes assessed as retention time of ((3R,4S,5S,6R)-5-methoxy-4-((2R,3R)-2-methyl-3-(3-methylbut-2-en-1-yl)oxiran-2-yl)-1-oxaspiro[2.5]octan-6-yl ((R)-1-amino-3-hydroxy-3-methyl-1-oxobutan-2-yl)carbamate) at 5 mM by LC/MS analysis; type: ADME, Macaca mulatta; details: rhesus monkey, 5000 µM
Summary of the method: (§1)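 Liver microsomes (pooled male/female) in 100 mM KPO4 pH 7.4 with PPI-2458 (5 mM stock), pre-incubated 5 min at 37°C, then 10 mM NADPH added; 20 min at 37°C with shaking. Time-zero and no-NADPH controls. Quenched with CH3CN; supernatant dried and redissolved in water. Analysed by LC-MS, ESI+ full scan 300–800 amu, C18 column, 10→50% B gradient.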

CYP3A5 (Homo sapiens) [4] = assay: Activity of human recombinant CYP3A5 assessed as ((3R,4S,5S,6R)-4-((2R,3R)-3-(((R)-3,3-dimethyloxiran-2-yl)methyl)-2-methyloxiran-2-yl)-5-methoxy-1-oxaspiro[2.5]octan-6-yl ((R)-1-amino-3-methyl-1-oxobutan-2-yl)carbamate) formation; details: recombinant enzyme
Liver [5] = assay: Metabolic stability in mouse liver microsomes assessed as retention time of ((3R,4S,5S,6R)-5-methoxy-4-((2R,3R)-2-methyl-3-(3-methylbut-2-en-1-yl)oxiran-2-yl)-1-oxaspiro[2.5]octan-6-yl ((R)-1-amino-3-hydroxy-3-methyl-1-oxobutan-2-yl)carbamate) at 5 mM by LC/MS analysis; type: ADME; details: 5000 µM
Summary of the method: as §1

CYP3A4 (Homo sapiens) [6] = assay: Ratio of Vmax to Km for human recombinant CYP3A4 assessed as ((3R,4S,5S,6R)-4-((2R,3R)-3-(((R)-3,3-dimethyloxiran-2-yl)methyl)-2-methyloxiran-2-yl)-5-methoxy-1-oxaspiro[2.5]octan-6-yl ((R)-1-amino-3-methyl-1-oxobutan-2-yl)carbamate) formation; details: recombinant enzyme
Rattus norvegicus [7] = assay: Inhibition of MetAP2 level in Sprague-Dawley rat liver assessed as free enzyme level at 0.3 mg/kg, iv by ELISA; type: functional, organism-based; design: dose 0.3 mg/kg
Summary of the method: (§2)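 Male Sprague-Dawley rats (200-225 g, n=3 per group) were dosed once IV at 0.3 mg/kg or PO at 0.3 or 3.0 mg/kg, in 11% HPCD in water. Blood, liver, lung, thymus and pooled non-mesenteric lymph nodes were taken at ~24 h and lysed or homogenized with NP-40. Free MetAP2 was measured by ELISA and expressed as % of vehicle.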

CYP3A5 (Homo sapiens) [8] = assay: Activity of human recombinant CYP3A5 assessed as ((3R,4S,5S,6R)-4-((2R,3R)-3-((E)-4-hydroxy-3-methylbut-2-en-1-yl)-2-methyloxiran-2-yl)-5-methoxy-1-oxaspiro[2.5]octan-6-yl((R)-1-amino-3-methyl-1-oxobutan-2-yl)carbamate) formation; details: recombinant enzyme
Liver microsome [9] = assay: Metabolic stability in dog liver microsomes assessed as retention time of ((3R,4S,5S,6R)-4-((2R,3R)-3-((E)-4-hydroxy-3-methylbut-2-en-1-yl)-2-methyloxiran-2-yl)-5-methoxy-1-oxaspiro[2.5]octan-6-yl((R)-1-amino-3-methyl-1-oxobutan-2-yl)carbamate) at 5 mM by LC/MS analysis; type: ADME, Canis lupus familiaris; details: 5000 µM
Liver [10] = assay: Metabolic stability in mouse liver microsomes assessed as retention time of ((3R,4S,5S,6R)-4-((2R,3R)-3-(((S)-3,3-dimethyloxiran-2-yl)methyl)-2-methyloxiran-2-yl)-5-methoxy-1-oxaspiro[2.5]octan-6-yl ((R)-1-amino-3-methyl-1-oxobutan-2-yl)carbamate) at 5 mM by LC/MS analysis; type: ADME; details: 5000 µM
Summary of the method: as §1

CYP3A5 (Homo sapiens) [11] = assay: Ratio of Vmax to Km for human recombinant CYP3A5 assessed as ((3R,4S,5S,6R)-4-((2R,3R)-3-((E)-4-hydroxy-3-methylbut-2-en-1-yl)-2-methyloxiran-2-yl)-5-methoxy-1-oxaspiro[2.5]octan-6-yl((R)-1-amino-3-methyl-1-oxobutan-2-yl)carbamate) formation; details: recombinant enzyme
Rattus norvegicus [12] = assay: Inhibition of MetAP2 level in Sprague-Dawley rat lung assessed as free enzyme level at 0.3 mg/kg, iv by ELISA; type: functional, organism-based; design: dose 0.3 mg/kg
Summary of the method: as §2

Rattus norvegicus [13] = assay: Inhibition of MetAP2 level in Sprague-Dawley rat lung assessed as free enzyme level at 3 mg/kg, po by ELISA; type: functional, organism-based; design: dose 3 mg/kg
Summary of the method: as §2

Liver microsome [14] = assay: Metabolic stability in rat liver microsomes assessed as retention time of ((3R,4S,5S,6R)-5-methoxy-4-((2R,3R)-2-methyl-3-(3-methylbut-2-en-1-yl)oxiran-2-yl)-1-oxaspiro[2.5]octan-6-yl ((R)-1-amino-3-hydroxy-3-methyl-1-oxobutan-2-yl)carbamate) at 5 mM by LC/MS analysis; type: ADME; details: 5000 µM
Summary of the method: as §1

CYP3A5 (Homo sapiens) [15] = assay: Activity of human recombinant CYP3A5 assessed as ((3R,4S,5S,6R)-4-((2R,3R)-3-(((S)-3,3-dimethyloxiran-2-yl)methyl)-2-methyloxiran-2-yl)-5-methoxy-1-oxaspiro[2.5]octan-6-yl ((R)-1-amino-3-methyl-1-oxobutan-2-yl)carbamate) formation; details: recombinant enzyme

With `CO[C@@H]1[C@H](OC(=O)N[C@@H](C(N)=O)C(C)C)CC[C@]2(CO2)[C@H]1[C@@]1(C)O[C@@H]1CC=C(C)C` [PPI-2458] the Vmax/Km (CYP3A4 (Homo sapiens) [1]) was 0.09 µL/min, the Vmax/Km (CYP3A4 (Homo sapiens) [2]) was 0.19 µL/min and the Drug metabolism [3] was “metabolite_detected”. For the same compound, the Km (CYP3A5 (Homo sapiens) [4]) was 17 µM, the Drug metabolism (Liver [5]) was “metabolite_detected” and the Vmax/Km (CYP3A4 (Homo sapiens) [6]) was 0.16 µL/min. For the same compound, the inhibition (Rattus norvegicus [7]) was “Active”, the Km (CYP3A5 (Homo sapiens) [8]) was 26 µM and the Drug metabolism (Liver microsome [9]) was “metabolite_detected”. The Drug metabolism (Liver [10]) was “metabolite_detected”, the Vmax/Km (CYP3A5 (Homo sapiens) [11]) was 0.031 µL/min and the inhibition (Rattus norvegicus [12]) was “Active”. For the same compound, the inhibition (Rattus norvegicus [13]) was “Active”, the Drug metabolism (Liver microsome [14]) was “metabolite_detected” and the Km (CYP3A5 (Homo sapiens) [15]) was 17 µM.
